Results as given in article PMC4780262 (Bioorganic & medicinal chemistry, 2013).

Columns and labels:
SUV39H2 = SUV39H2 (Homo sapiens, UniProt Q9H5I1); assay: HMT selectivity assay; type: biochemical
How it was run: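 Triplicate reactions, 1 h at room temperature. Quenched with 7.5 M guanidine HCl; read as Flashplate CPM. Normalised to no-compound and no-enzyme wells. IC50 from 100 nM–100 μM; Ki = IC50/2.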

MLL1 complex = MLL1 complex (Homo sapiens, UniProt Q03164); assay: HMT selectivity assay; type: biochemical
How it was run: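 Triplicate, 1 h at room temperature. Quenched with 7.5 M guanidine HCl; tritium read by Flashplate SPA. Normalised to no-compound and no-enzyme wells. IC50 from 100 nM–100 μM; Ki = IC50/2.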

haspin catalytic domain = target: T1, haspin catalytic domain (Homo sapiens, UniProt Q8TF76); assay: Differential scanning fluorimetry on haspin catalytic domain; type: binding; conditions: 10 μM compound
T1 sequence (Q8TF76 484-798 limits assumed): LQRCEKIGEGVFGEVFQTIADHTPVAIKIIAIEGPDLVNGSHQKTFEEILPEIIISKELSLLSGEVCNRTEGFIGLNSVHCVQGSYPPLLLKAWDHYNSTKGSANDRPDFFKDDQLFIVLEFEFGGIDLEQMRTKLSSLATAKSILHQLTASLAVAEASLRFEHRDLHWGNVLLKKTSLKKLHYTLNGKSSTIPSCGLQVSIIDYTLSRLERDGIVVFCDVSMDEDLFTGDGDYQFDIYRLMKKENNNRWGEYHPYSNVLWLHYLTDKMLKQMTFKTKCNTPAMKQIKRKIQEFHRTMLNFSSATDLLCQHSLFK

EZH2 (PRC2 complex) = EZH2 (PRC2 complex) (Homo sapiens, UniProt Q15910); assay: HMT selectivity assay; type: biochemical
How it was run: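 Triplicate, 1 h at room temperature. Guanidine HCl quench, then Flashplate CPM. 100% = no compound; 0% = no enzyme. IC50 over 100 nM–100 μM; Ki = IC50/2.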

PRMT3 = PRMT3 (Homo sapiens, UniProt O60678); assay: HMT selectivity assay; type: biochemical
SETD8 = target: T2, SETD8 (Homo sapiens, UniProt Q9NQR1); assay: HMT selectivity assay; type: biochemical
T2 sequence (Q9NQR1 1-393): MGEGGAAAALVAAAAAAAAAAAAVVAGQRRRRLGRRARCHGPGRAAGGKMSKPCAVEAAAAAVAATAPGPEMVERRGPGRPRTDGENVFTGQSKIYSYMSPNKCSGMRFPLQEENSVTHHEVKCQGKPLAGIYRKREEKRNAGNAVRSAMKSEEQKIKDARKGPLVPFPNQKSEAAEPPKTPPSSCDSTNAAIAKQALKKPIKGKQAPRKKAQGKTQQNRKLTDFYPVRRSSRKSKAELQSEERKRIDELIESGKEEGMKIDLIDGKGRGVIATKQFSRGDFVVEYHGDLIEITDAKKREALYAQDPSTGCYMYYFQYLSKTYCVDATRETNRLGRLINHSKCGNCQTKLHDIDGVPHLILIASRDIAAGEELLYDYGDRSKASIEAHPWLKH
How it was run: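 Triplicate, 1 h at room temperature. Guanidine HCl stop; Flashplate SPA CPM. No compound = 100%, no enzyme = 0%. IC50 over 100 nM–100 μM; Ki = IC50/2.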

PRMT5-MEP50 = PRMT5-MEP50 (Homo sapiens, UniProt O14744); assay: HMT selectivity assay; type: biochemical
EHMT1/GLP = target: T3, EHMT1/GLP (Homo sapiens, UniProt Q9H9B1); assay: HMT selectivity assay; type: biochemical
T3 sequence (Q9H9B1 1-1298): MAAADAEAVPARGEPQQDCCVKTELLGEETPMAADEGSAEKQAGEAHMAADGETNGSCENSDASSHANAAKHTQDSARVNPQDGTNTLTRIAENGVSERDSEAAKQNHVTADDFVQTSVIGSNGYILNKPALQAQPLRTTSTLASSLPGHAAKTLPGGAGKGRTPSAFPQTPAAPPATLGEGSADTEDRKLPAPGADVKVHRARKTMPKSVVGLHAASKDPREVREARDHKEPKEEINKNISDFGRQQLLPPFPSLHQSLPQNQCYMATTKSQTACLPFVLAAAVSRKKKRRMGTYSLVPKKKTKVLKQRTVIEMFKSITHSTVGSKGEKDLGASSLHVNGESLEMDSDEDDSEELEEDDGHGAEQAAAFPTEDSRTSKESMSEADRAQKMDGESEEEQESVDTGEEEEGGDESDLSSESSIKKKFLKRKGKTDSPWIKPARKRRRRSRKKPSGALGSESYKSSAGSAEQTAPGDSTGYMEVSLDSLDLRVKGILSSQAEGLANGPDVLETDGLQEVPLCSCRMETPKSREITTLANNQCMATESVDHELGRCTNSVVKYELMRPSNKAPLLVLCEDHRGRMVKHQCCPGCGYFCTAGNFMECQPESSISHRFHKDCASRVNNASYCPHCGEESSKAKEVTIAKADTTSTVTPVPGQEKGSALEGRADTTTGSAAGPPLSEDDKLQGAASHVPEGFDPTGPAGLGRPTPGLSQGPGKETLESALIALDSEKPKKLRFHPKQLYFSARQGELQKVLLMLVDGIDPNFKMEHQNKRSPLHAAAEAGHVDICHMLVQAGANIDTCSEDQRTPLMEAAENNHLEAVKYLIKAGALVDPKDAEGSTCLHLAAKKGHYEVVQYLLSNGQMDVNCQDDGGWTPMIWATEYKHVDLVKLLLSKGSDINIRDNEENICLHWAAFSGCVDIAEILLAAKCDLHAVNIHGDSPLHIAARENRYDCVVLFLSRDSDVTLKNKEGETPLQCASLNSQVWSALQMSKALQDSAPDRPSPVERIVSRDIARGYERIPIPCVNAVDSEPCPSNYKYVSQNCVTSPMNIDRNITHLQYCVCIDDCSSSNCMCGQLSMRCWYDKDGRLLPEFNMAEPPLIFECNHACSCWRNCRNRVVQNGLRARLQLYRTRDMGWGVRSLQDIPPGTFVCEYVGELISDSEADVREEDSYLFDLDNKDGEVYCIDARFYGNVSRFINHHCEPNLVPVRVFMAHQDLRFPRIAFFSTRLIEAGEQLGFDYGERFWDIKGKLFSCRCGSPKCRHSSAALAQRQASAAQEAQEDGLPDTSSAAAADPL
How it was run: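 Stopped with 7.5 M guanidine HCl, then Flashplate CPM. No compound = 100%, no enzyme = 0%. IC50 from 100 nM–100 μM; Ki = IC50/2.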

SETD7 = target: T4, SETD7 (Homo sapiens, UniProt Q8WTS6); assay: HMT selectivity assay; type: biochemical
T4 sequence (Q8WTS6 1-366): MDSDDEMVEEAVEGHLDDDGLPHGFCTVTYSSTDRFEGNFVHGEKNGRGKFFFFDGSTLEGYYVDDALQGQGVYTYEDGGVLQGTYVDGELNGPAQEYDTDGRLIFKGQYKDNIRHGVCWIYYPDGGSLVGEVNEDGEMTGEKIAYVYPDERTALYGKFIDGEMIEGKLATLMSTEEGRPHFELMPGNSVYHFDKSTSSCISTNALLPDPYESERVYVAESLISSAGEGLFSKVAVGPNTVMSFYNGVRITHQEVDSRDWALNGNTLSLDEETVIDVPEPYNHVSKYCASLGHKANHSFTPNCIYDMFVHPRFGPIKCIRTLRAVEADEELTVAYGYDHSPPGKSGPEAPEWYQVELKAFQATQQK
How it was run: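 Triplicate, room temperature, 1 h. Stopped with 7.5 M guanidine HCl; Flashplate CPM. Normalised to no-compound and no-enzyme controls. IC50 from 100 nM–100 μM; Ki = IC50/2.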

EHMT2/G9a = target: T5, EHMT2/G9a (Homo sapiens, UniProt Q96KQ7); assay: HMT selectivity assay; type: biochemical
T5 sequence (Q96KQ7 1-1210): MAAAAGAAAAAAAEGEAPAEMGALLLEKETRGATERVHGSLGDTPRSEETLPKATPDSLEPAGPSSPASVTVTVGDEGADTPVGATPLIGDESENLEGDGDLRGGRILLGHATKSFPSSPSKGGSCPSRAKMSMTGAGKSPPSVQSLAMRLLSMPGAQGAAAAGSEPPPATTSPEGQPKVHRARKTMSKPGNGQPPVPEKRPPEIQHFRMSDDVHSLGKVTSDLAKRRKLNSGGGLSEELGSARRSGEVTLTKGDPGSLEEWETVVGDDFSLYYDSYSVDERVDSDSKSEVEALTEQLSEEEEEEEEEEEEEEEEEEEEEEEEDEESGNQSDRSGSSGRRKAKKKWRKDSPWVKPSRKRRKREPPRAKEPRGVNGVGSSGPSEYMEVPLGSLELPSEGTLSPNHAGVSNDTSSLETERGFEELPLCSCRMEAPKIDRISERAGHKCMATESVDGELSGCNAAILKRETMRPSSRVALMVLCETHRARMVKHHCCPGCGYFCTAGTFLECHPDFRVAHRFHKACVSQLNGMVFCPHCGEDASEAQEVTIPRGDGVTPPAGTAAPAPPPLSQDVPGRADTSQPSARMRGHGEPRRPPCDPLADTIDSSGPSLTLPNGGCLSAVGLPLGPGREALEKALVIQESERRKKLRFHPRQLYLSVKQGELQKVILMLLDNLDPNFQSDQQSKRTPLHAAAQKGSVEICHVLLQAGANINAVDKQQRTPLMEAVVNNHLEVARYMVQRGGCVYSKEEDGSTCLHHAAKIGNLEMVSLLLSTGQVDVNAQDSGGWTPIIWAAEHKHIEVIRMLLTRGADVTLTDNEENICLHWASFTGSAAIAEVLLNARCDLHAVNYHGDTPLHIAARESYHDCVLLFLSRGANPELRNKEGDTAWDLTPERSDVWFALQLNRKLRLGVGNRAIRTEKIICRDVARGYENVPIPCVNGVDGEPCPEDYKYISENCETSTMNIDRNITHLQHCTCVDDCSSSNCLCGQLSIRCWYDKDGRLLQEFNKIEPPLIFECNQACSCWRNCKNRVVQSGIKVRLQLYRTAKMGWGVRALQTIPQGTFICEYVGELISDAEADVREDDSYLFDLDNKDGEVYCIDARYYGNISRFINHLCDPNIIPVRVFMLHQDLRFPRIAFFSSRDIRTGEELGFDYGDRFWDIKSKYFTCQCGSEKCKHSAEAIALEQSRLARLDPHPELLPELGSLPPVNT
How it was run: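 Triplicate reactions, 1 h, room temperature. Guanidine HCl stop; Flashplate SPA counts. Activity relative to no-compound (100%) and no-enzyme (0%). IC50 over 100 nM–100 μM; Ki = IC50/2.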

Sequence of MLL1 complex (Q9UBL3 whole entry): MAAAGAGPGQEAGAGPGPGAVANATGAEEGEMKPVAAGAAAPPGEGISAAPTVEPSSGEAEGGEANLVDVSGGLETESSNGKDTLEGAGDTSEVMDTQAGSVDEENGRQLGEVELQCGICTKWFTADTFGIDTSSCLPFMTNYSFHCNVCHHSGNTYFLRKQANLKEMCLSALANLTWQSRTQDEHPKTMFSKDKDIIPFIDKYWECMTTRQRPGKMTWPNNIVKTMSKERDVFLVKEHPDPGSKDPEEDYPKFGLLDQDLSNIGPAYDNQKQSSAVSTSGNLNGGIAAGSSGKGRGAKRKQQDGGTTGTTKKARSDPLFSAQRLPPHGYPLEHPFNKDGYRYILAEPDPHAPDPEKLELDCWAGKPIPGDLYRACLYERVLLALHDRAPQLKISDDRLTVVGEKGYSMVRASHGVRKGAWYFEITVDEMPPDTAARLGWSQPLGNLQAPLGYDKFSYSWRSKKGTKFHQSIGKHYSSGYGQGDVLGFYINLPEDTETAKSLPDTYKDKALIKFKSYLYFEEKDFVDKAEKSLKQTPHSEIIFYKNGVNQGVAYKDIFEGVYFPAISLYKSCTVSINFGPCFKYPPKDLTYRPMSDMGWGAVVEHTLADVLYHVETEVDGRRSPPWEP
Sequence of MLL1 complex (Q03164 3745-3969): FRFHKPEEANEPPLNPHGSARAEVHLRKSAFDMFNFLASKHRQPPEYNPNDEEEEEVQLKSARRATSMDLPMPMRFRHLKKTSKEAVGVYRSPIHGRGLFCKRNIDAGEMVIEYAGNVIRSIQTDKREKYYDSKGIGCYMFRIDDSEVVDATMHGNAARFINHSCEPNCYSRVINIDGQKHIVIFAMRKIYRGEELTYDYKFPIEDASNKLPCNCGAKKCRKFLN
Sequence of MLL1 complex (Q15291 whole entry, further chain): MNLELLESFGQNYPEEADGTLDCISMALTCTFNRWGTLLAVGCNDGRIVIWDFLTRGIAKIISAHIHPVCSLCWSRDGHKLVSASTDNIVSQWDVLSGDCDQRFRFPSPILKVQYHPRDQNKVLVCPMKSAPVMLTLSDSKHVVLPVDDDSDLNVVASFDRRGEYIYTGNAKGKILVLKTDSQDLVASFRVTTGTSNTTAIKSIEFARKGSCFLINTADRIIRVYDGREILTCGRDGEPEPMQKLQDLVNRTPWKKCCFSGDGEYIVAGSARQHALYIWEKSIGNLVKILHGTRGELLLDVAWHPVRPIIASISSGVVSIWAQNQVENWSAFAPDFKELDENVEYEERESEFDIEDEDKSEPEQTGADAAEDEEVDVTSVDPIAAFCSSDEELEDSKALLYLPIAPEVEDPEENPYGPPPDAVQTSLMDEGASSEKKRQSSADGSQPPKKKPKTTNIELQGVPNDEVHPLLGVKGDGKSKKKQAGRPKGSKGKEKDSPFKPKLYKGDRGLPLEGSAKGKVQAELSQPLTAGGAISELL
Sequence of EZH2 (PRC2 complex) (Q15910 whole entry, species assumed): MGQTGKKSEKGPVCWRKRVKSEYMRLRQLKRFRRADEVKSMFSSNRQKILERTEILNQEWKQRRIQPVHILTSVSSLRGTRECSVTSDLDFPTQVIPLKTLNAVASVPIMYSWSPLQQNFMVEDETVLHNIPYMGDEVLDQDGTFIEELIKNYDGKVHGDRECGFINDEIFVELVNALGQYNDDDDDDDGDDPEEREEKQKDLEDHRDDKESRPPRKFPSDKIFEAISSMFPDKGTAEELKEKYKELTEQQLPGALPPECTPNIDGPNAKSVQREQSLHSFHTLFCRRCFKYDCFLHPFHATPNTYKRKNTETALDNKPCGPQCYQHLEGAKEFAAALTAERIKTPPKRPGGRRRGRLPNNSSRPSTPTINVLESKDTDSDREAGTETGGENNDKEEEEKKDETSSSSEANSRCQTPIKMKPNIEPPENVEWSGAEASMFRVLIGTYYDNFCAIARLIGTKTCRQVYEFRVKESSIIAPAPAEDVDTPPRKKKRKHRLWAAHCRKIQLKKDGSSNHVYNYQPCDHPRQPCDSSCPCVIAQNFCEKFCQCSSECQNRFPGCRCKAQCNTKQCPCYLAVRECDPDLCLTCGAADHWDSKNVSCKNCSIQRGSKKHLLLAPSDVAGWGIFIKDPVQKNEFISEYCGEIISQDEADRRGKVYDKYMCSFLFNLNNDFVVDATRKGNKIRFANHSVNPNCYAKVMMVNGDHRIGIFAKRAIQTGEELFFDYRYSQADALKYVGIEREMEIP
Sequence of EZH2 (PRC2 complex) (O75530 whole entry partner, species assumed): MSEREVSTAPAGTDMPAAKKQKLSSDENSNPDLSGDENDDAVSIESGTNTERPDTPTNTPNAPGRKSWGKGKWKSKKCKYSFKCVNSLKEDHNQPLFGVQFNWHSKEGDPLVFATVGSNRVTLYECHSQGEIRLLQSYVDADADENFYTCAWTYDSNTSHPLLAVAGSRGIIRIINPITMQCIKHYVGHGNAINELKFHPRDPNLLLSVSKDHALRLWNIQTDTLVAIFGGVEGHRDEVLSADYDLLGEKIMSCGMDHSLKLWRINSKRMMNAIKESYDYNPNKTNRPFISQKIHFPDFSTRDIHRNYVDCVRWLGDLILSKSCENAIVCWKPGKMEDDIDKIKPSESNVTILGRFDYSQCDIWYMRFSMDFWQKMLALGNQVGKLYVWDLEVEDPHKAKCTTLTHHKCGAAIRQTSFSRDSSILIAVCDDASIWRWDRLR
Sequence of EZH2 (PRC2 complex) (Q15022 whole entry partner, species assumed): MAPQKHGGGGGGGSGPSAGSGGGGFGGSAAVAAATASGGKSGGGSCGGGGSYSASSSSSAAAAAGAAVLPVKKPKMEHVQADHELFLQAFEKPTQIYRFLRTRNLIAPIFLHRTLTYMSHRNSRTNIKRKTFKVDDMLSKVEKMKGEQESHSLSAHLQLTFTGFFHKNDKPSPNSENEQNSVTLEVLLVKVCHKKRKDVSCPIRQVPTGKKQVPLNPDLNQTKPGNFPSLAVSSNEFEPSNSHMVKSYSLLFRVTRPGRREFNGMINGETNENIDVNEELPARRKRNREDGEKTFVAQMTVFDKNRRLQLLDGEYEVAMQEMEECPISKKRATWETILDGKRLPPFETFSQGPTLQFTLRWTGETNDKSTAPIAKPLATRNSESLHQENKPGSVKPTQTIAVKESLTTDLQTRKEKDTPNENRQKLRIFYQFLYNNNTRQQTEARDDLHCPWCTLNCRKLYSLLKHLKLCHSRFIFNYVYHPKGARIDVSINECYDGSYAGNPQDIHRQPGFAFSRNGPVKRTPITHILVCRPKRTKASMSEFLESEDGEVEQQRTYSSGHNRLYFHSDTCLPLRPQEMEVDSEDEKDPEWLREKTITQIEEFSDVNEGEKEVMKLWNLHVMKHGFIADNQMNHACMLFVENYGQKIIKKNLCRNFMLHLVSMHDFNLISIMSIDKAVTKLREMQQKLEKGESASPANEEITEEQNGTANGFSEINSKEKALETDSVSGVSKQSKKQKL
Sequence of SUV39H2 (Q9H5I1 whole entry, species assumed): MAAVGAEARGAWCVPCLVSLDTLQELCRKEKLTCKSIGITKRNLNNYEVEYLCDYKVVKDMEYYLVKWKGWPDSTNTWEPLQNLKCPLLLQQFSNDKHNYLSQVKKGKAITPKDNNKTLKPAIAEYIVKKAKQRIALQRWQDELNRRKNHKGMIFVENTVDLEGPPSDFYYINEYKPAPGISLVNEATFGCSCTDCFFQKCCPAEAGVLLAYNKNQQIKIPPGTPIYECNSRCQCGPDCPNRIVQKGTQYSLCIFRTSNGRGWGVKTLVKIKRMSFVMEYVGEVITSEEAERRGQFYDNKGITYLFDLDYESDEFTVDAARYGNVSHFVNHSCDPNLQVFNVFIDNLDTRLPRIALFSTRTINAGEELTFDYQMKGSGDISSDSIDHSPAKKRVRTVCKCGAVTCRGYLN
Sequence of PRMT3 (O60678 whole entry, species assumed): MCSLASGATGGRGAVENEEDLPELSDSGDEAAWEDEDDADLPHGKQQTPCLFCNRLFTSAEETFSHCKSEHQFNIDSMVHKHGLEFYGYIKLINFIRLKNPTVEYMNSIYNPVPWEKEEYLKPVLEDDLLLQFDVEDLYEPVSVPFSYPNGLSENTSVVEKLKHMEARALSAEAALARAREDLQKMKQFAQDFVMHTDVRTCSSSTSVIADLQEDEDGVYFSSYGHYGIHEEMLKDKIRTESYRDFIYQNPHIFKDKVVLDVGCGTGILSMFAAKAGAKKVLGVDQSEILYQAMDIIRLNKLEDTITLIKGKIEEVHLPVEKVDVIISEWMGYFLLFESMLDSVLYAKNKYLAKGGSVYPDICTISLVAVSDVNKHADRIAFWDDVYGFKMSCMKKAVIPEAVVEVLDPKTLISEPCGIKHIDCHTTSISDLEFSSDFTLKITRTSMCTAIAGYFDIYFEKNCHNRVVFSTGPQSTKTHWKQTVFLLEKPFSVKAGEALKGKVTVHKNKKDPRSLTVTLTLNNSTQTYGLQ

For `Nc1ncnc2c1c(Br)cn2[C@@H]1O[C@H](CSCC[C@H](N)C(=O)O)[C@@H](O)[C@H]1O` [BrSAH, N7-Bromo-deaza-S-adenosyl-L-homocysteine], the “activity against SUV39H2” value (SUV39H2) was “inactive”, the Ki (SUV39H2; SUV39H2, compound 100 nM to 100 μM, SAM = Km) was “No inhibition” and the “activity against MLL” value (MLL1 complex) was “inactive”. For the same compound, the Ki (MLL1 complex; MLL, compound 100 nM to 100 μM, SAM = Km) was “No inhibition”, the “binding to the haspin catalytic domain by differential scanning fluorimetry” value (haspin catalytic domain) was “no binding” and the “activity against EZH2 (present in the PRC2 complex)” value (EZH2 (PRC2 complex)) was “inactive”. For the same compound, the Ki (EZH2 (PRC2 complex); PRC2, compound 100 nM to 100 μM, SAM = Km) was “No inhibition”, the IC50 (PRMT3) was 2000 nM and the “times less active against PRMT3 than DOT1L” value (PRMT3; IC50 ratio versus DOT1L) was “about 25”. For the same compound, the “activity against SETD8” value (SETD8) was “inactive”, the Ki (SETD8; SETD8, compound 100 nM to 100 μM, SAM = Km) was “No inhibition” and the IC50 (PRMT5-MEP50) was 2000 nM. The “times less active against PRMT5 than DOT1L” value (PRMT5-MEP50; IC50 ratio versus DOT1L) was “about 25”, the “activity against EHMT1/GLP” value (EHMT1/GLP) was “inactive” and the Ki (EHMT1/GLP; EHMT1, compound 100 nM to 100 μM, SAM = Km) was “No inhibition”. The “activity against SETD7” value (SETD7) was “inactive”, the Ki (SETD7; SETD7, compound 100 nM to 100 μM, SAM = Km) was “No inhibition” and the “activity against EHMT2/G9a” value (EHMT2/G9a) was “inactive”. The Ki (EHMT2/G9a; G9a, compound 100 nM to 100 μM, SAM = Km) was “No inhibition”.
